Inhibition data for 62 compounds are collected here from PubChem BioAssay AID1385 (PCMD, 2008).

The structures appear in SMILES notation. Out of some 200,000 compounds screened, about 170 (0.085%) were called active. The entries come from a sample that favours actives as a whole. Values without a mark were called inactive.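 How the source made its calls: active means inhibition above 40% at the single screening dose; inactive means the rest.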

Chain of DNA repair protein RAD51 homolog 1 (Homo sapiens) (Q06609 whole entry, looked up): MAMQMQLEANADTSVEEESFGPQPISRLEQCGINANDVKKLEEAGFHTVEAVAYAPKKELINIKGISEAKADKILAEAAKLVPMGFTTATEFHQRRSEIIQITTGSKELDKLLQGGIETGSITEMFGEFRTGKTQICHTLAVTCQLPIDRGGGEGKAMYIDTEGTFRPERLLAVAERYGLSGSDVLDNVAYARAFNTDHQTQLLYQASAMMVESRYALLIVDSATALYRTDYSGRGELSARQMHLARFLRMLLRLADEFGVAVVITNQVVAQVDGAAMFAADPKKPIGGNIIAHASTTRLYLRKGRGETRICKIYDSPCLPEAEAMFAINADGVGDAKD

This assay has as its target DNA repair protein RAD51 homolog 1 (Homo sapiens) (UniProt Q06609). As to the kind of experiment: human RAD51 strand exchange inhibitors, primary screen, biochemical, fluorescence (AID 1385).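 Further: 0% = DMSO control wells and 100% = blanks with heterologous ssDNA.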 As to conditions: hRad51 DNA strand exchange, fluorescence dequenching; at 10 µM; hits give high values. The method, boiled down: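 Material: human Rad51–ssDNA filaments; Probe or stimulus: labelled 47-mer dsDNA for strand exchange; Doses: single 10 µM dose; Incubation: 37 °C 15-min filament assembly, 30-min compound preincubation, 15-min exchange; Technique: FRET fluorescence dequenching, excitation 485 nm, emission 520 nm; Measure: Fluorescence-based percent inhibition, control- and blank-normalised; Benchmarks: plate control and blank wells.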
In the case of `CC12CN3CCN(CC(C3)/C1=N\NC(=O)c1ccccc1N)C2`, the inhibition (commonly the relative decrease from the control value, in per cent) is -2.47%.
Next, `FC(F)(F)c1cccc(-c2nc(COc3ccc(Cl)cc3Cl)no2)c1`: 4.51%; `CC(NC(=O)C(=O)Nc1nccs1)c1ccccc1` (configuration not stated): 2.32%.
As to `O=C1NNC(c2ccccc2)=N/C1=C\c1ccc(Cl)cc1`, the inhibition is -17%.
Next, `O=C(Nc1nc2ccc([N+](=O)[O-])cc2s1)c1ccncc1`: 6.33%; `C=CCSc1nnc(NC(=O)c2ccc(NC(C)=O)cc2)s1`: 4.61%; `CNC(=S)NNC(=O)c1oc2nc(-c3ccccc3)cc(-c3ccco3)c2c1N`: -38.4%.
In the case of `Cc1cc(C)cc(NC(=O)NC2CCN(CC(=O)Nc3cccc(Cl)c3C)CC2)c1`, the inhibition is -8.77%.
Regarding `Cc1cccn2c(CNCC(C)Oc3cccnc3)c(C(=O)N3CCOCC3)nc12` (configuration not stated), the inhibition is -2.58%.
Then `COc1ccc(C(=O)O/N=C(\N)Cc2ccc(Cl)cc2Cl)cc1OC`, with 1.56%; and `CCCc1c(C(=O)Nc2ccc(F)cc2)cnn1-c1ccccc1`, with -9.46%.
Then `CNC1(c2nnnn2-c2c(C)cccc2C)CCOC(C)(C)C1` (configuration not stated), with 5.82%.
Next, `CCC(CC)c1nnc(NC(=O)c2nn(C)c(=O)c3ccccc23)s1`: 6.66%.
With `Cn1nccc1NS(=O)(=O)c1ccc(F)cc1`, the inhibition is -8.74%.
Take `O=C1N[C@H](Cc2ccccc2)C(=O)N[C@H]1Cc1cn(S(=O)(=O)c2ccccc2)c2ccccc12`: the inhibition is -3.92%.
Then `NS(=O)(=O)c1ccc(CNC(=O)c2cnccn2)cc1`, with 7.99%; and `Cc1cc(-c2nc(C)c(-c3nnc(SCC(=O)Nc4ccccc4)n3C)s2)no1`, with -5%.
Then `O=C(O)CC12CC3CC(C1)CC(n1ncc(NCc4ccc(F)cc4)c(Cl)c1=O)(C3)C2`, with -1.62%.
On to `Nc1c(N(CCO)C(=O)C2CCCCC2)c(=O)[nH]c(=O)n1Cc1ccccc1`, for which the inhibition is -7.08%.
Then `CCSC1=NCCN1C(=O)c1ccc(S(=O)(=O)N(CC)CC)cc1`, with 40.5% (active); and `O=C(Nc1cccc2c1N(C(=O)c1ccco1)CCC2)c1ccco1`, with 15.4%.
Next, `NCC(=O)c1cccc2ccc[n+]([O-])c12`: -0.26%; `N#Cc1c(NCCO)ccc([N+](=O)[O-])c1NCCO`: 16.9%.
Next, `O=[N+]([O-])C(=c1ccc2c(c1)N1C3=C(CCCC3)CC3CCCCC31N=2)[N+](=O)[O-]` (configuration not stated): -20.4%; `O=C(Cc1cccc2ccccc12)NNC(=O)Nc1ccc(Cl)cc1`: 18.3%.
As to `CCOC(=O)c1c(N)sc2c1CCCC2=O`, the inhibition was 10.5%.
Then `Cc1ccc(-c2csc(-c3cc(C)on3)n2)cc1`, with 9.91%.
Next, `COc1cccc(C(=O)Nc2ccc(NC(=O)c3ccco3)cn2)c1`: -3.19%; `O=C(CCNc1n[nH]c(=O)[nH]c1=O)N/N=C\c1ccc(Br)cc1`: -0.51%.
Then `COc1ccc(Cn2c(O)c(/C=C3/C=CC=N3)c(=O)[nH]c2=O)cc1`, with -6.92%; and `C/C=C/C(=O)Nc1ccc(N2CCN(c3ccc(C(F)(F)F)cn3)CC2)nc1`, with 19.9%; and `Cc1onc(-c2c(Cl)cccc2Cl)c1C(=O)NNC(=O)c1c(-c2c(Cl)cccc2Cl)noc1C`, with 9.44%.
With `CCNc1nc(NCC)nc(N/N=C/c2ccc(O)c(OC)c2)n1`, the inhibition was 5.6%.
Then `O=C(O)COCC(=O)NCc1csc2ccc(Cl)cc12`, with 15%; and `O=C(c1ccc(F)cc1)n1c(=S)nc2ccccn21`, with 15.3%.
Next, `NC(=O)c1ccc(NC(=O)COC(=O)c2ccc([N+](=O)[O-])cc2)cc1`: -14.5%; `OCC[C@H]1C[C@H](O)[C@@H](O)[C@]2(CCCCO2)O1`: -1.38%.
`CCC(C)(C)NC(=O)C(c1ccc(O)cc1)N(C(=O)Cn1nnc2ccccc21)c1ccc(NC(C)=O)cc1` (configuration not stated): the inhibition was -8.67%.
Next, `NC(=O)c1nnsc1-c1ccc(-c2snnc2C(N)=O)cc1`: -31.9%; `O=S(=O)(Cc1noc(-c2ccc(OC(F)(F)F)cc2)n1)c1ccc(F)cc1`: -2.58%; `Nc1scc[n+]1Cc1cccc2cccnc12`: 9.86%.
Then `O=C1[C@@H]2C(c3cccnc3)=NO[C@@H]2C(=O)N1c1ccc(Cl)cc1Cl`, with -42%; and `Cc1cc(=O)oc2c(C(=O)c3ccccc3)c(OCC(N)=O)ccc12`, with -5.93%; and `O=C(Cn1cnc2ccccc2c1=O)Nc1cccc(S(=O)(=O)N2CCCCC2)c1`, with 11.5%.
Next, `CC(C)(C)c1ccc(/C=C2\Oc3c(ccc(O)c3CN3CCN(CCO)CC3)C2=O)cc1`: -31.8%.
On to `N#CC1=C(N)Oc2c(ccc3cccnc23)C1c1ccncc1` (configuration not stated), for which the inhibition is 12.7%.
As for `Cc1cc(N)n(-c2ccc(S(=O)(=O)N3CCCC3)cc2[N+](=O)[O-])n1`, the inhibition was 4.97%.
Then `Cc1nnc(Nc2ccccc2F)s1`, with 21.3%; and `Cn1cnc(S(=O)(=O)Nc2ccc3c(c2)OCCO3)c1`, with 10.8%; and `CN(C)S(=O)(=O)c1ccc(C(=O)NCC(C)(C)N2CCOCC2)cc1`, with -11.7%.
Then `O=C(Nc1ccccc1)C1CC(=O)n2c(nc3ccccc32)N1` (configuration not stated), with 1.59%; and `CC(NCc1ccccc1OC1CCCC1)c1ccccc1` (configuration not stated), with 15.6%.
Next, `C/C(Cc1ccccc1)=N\NC(=O)CNC(=O)c1ccccc1Cl`: 11.3%; `CCC(CC)c1nnc(NS(=O)(=O)Cc2ccccc2)s1`: 84.4% (active).
On to `Cc1cc(C)nc(Nc2n[nH]c(-c3ccccc3N)n2)n1`, for which the inhibition is 22.9%.
Then `CN(C)S(=O)(=O)c1ccc(Cl)c(NC(=O)COC(=O)CC(NC(N)=O)c2ccc(Cl)cc2)c1` (configuration not stated), with -44.1%; and `COc1ccc(CN2CCOC2=O)cc1OC`, with -3.27%.
Then `Fc1ccc(-c2csc(-c3ccc(C4SCCS4)cc3)n2)cc1F`, with 1.29%; and `CC(=O)NCc1ccc(S(=O)(=O)NC2CCN(Cc3ccccc3)CC2)cc1`, with -43.1%; and `O=C(NC1C2CC3CC(C2)CC1C3)c1ccc(N2CCNCC2)c([N+](=O)[O-])c1` (configuration not stated), with -5.43%.
Consider `O=C1/C(=C/c2coc3ccc(O)cc3c2=O)SC(=S)N1c1ccccc1`, for which the inhibition is -16.3%.
Then `Cc1ccc(C(=O)COc2cccc(NC(=O)c3ccco3)c2)cc1`, with 89.3% (active).
